Measured values as given in ChEMBL document CHEMBL1125027, “Synthesis and cytotoxicity studies of 8-amino-6-methyl-2-beta-D-ribofuranosyl-1,2,3,5,6,7-hexaazaacenaphthyle ne (7-aza-TCN) and the corresponding 2'-deoxy- and arabinonucleoside analogues” (1990).

How the values were obtained:
L1210 [1] = test: Growth rate of L1210 tumor cells at a concentration of 50 uM; format: functional, Mus musculus
Procedure, shortened: (§1)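 Murine leukemia L1210 grown in static suspension in Fischer's medium with test compound for 3 days, counted daily. Growth rate = slope of log cell number vs time relative to control, computed as control doubling time (about 12 h) / treated doubling time, expressed as %. Values are single experiments unless footnoted as the average of three.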

HEp-2 [2] = test: Growth rate of H.Ep.2 tumor cells at a concentration of 50 uM; format: functional, Homo sapiens
Procedure, shortened: (§2)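 Human epidermoid carcinoma H.Ep.2 monolayers kept in exponential growth in Eagle's basal medium (Hanks' salts) with 0.5 g/L NaHCO3 and 15% heat-inactivated calf serum. 2 × 10^4 cells seeded per flask; after 1 day, compound-containing medium added. Trypsin/EDTA harvest and counts of two flasks per group on days 1, 2 and 4. Growth rate = control doubling time (about 19 h) / treated doubling time, as % of control.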

L1210 [3] = test: Growth rate of L1210 tumor cells at a concentration of 100 uM; format: functional, Mus musculus; procedure, shortened: as §1
L1210 [4] = test: Growth rate of L1210 tumor cells at a concentration of 10 uM; format: functional, Mus musculus; procedure, shortened: as §1
HEp-2 [5] = test: Growth rate of H.Ep.2 tumor cells at a concentration of 10 uM; format: functional, Homo sapiens; procedure, shortened: as §2
HEp-2 [6] = test: Growth rate of H.Ep.2 tumor cells at a concentration of 100 uM; format: functional, Homo sapiens; procedure, shortened: as §2

Row | Compound | Growth rate (L1210 [3]) [%] | Growth rate (HEp-2 [6]) [%] | other results
1 | CN1N=C(N)c2nn(C3O[C@H](CO)[C@@H](O)[C@@H]3O)c3ncnc1c23 (stereo not given in full) |  |  | Growth rate (L1210 [1]): 75%; Growth rate (HEp-2 [2]): 62%
2 | CSc1nc2c3c(nn(C4O[C@H](CO)[C@@H](O)[C@H]4O)c3n1)C(N)=NN2C (stereo not given in full) | 81 |  | 
3 | CN1N=C(N)c2nn(C3O[C@H](CO)[C@@H](O)[C@H]3O)c3nc(NN)nc1c23 (stereo not given in full) |  |  | Growth rate (L1210 [4]): 86%; Growth rate (HEp-2 [5]): 88%
4 | CN1N=C(N)c2nn([C@H]3C[C@H](O)[C@@H](CO)O3)c3ncnc1c23 | 83 | 100 | 
5 | CN1N=C(N)c2nn(C3O[C@H](CO)[C@@H](O)[C@H]3O)c3nc(S(C)(=O)=O)nc1c23 (stereo not given in full) | 86 |  | 
6 | CN1N=C(N)c2nn(C3O[C@H](CO)[C@@H](O)[C@H]3O)c3ncnc1c23 (stereo not given in full) | 63 | 67 | 
